{
  "source": "paper PMC11329366",
  "about": "(Clinical and Translational Science, 2024)",
  "key": {"plasma aldosterone": {"tested_on": "plasma aldosterone", "assay": "Phase I pharmacodynamics: plasma aldosterone concentration", "format": "in vivo, human", "outline": "(§1)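 Plasma aldosterone and serum cortisol were followed after single fasted doses and after daily fed dosing. PAC AUC0–24 and cortisol AUC0–72 were derived non-compartmentally. Log AUC was modelled by dose group (pooled placebo), with Day ‑1 log AUC0–24 as covariate. Log change from time-matched Day ‑1 values over 0–24 h used a linear mixed model with unstructured covariance.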"}, "[1]": {"assay": "Phase I first-in-human study: plasma and urine pharmacokinetics", "format": "in vivo", "outline": "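Healthy participants received an oral capsule. SAD: 5–800 mg fasted. MAD: 40, 120 or 360 mg once daily Days 1–7, fed. Females, or males ≥65 y, got a single 100 mg fasted dose, referenced to part 1. Plasma (all parts) and urine (MAD) were analysed non-compartmentally, BLQ=0, linear trapezoidal AUC. Dose proportionality used a power model (slope 95% CI); sex/age used geometric mean ratios (90% CI); fed-vs-fasted was compared informally.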"}, "human CYP11B2 (hCYP11B2)": {"target": "T1, human CYP11B2 (hCYP11B2) (Homo sapiens, UniProt P19099)", "T1 sequence (P19099 25-503)": "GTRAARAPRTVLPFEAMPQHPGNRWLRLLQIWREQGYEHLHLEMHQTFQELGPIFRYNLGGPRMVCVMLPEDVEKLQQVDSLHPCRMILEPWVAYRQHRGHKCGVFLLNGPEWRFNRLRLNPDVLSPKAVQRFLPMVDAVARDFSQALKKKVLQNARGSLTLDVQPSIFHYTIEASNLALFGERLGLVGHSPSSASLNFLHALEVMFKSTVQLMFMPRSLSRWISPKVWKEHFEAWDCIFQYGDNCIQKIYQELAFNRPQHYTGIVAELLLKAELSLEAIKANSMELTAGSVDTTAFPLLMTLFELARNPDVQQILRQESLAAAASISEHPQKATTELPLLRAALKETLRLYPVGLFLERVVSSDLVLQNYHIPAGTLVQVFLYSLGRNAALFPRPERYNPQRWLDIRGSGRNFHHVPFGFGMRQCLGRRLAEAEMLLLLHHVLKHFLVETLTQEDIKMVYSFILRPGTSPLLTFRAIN", "assay": "Assay of hCYP11B2 inhibition", "format": "biochemical", "details": "from inhibition constants", "outline": "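Enzyme source: mitochondrial fraction of V79 cells stably expressing human CYP11B2 or human CYP11B1. Substrates were 11-DOC (converted to aldosterone, CYP11B2) and 11-deoxycortisol (converted to cortisol, CYP11B1). Inhibition constants came from product-generation rates with the free base. A dual CYP11B1/CYP11B2 reference inhibitor served as positive control.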"}, "plasma renin activity": {"tested_on": "plasma renin activity", "assay": "Phase I pharmacodynamics: plasma renin activity", "format": "in vivo, human", "details": "MAD 40 to 360 mg once daily"}, "[2]": {"assay": "Phase I first-in-human study: safety and tolerability", "format": "in vivo", "outline": "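Randomized, double-blind, placebo-controlled. SAD cohorts had 6 active/2 placebo, with two sentinels dosed ≥24 h before the rest. MAD cohorts had 9 active/3 placebo, dosed daily Days 1–7. Safety data were reviewed before each next cohort. Monitoring covered TEAEs, treatment-related TEAEs, vital signs, 12-lead ECGs, clinical laboratory tests and physical examinations.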"}, "serum cortisol": {"tested_on": "serum cortisol", "assay": "Phase I pharmacodynamics: serum cortisol, incl. ACTH challenge", "format": "in vivo, human", "outline": "as §1"}, "serum 11-DOC": {"tested_on": "serum 11-DOC", "assay": "Phase I pharmacodynamics: serum 11-DOC", "format": "in vivo, human", "details": "MAD 40 to 360 mg once daily"}, "plasma 11-deoxycortisol": {"tested_on": "plasma 11-deoxycortisol", "assay": "Phase I pharmacodynamics: plasma 11-deoxycortisol", "format": "in vivo, human", "details": "MAD, non-ACTH challenge conditions"}, "serum potassium": {"tested_on": "serum potassium", "assay": "Phase I: serum potassium", "format": "in vivo, human", "outline": "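Serum potassium was tracked during 7 days of once-daily 40, 120 or 360 mg dosing (fed) and the following washout. The stopping criterion was 6.0 mmol/L potassium.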"}, "[3]": {"tested_on": "urinary log10 (10 × Na+/K+) ratio", "assay": "Phase I pharmacodynamics: urine sodium and urinary log10", "format": "in vivo, human", "outline": "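Urine was collected in intervals, and the amounts of sodium and potassium excreted per interval were measured. The urinary log10(10 × Na⁺/K⁺) ratio was calculated per interval after single doses and through 7 days of once-daily 40–360 mg dosing plus washout.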"}, "[4]": {"details": "MAD Day 6, all multiple-dose levels"}},
  "data": [
    {"smiles": "CC(=O)N[C@H]1CC[C@H](NC(=O)CN2CCN(c3nncc(-c4ccc(C)cc4)n3)CC2)CC1", "note": "[lorundrostat, Lorundrostat]", "values": [
      {"measurement": "ACTH-stimulated aldosterone response compared with placebo", "setting": "plasma aldosterone; [4]", "result": "completely blunted"},
      {"measurement": "maximum decrease of PAC compared with placebo", "setting": "plasma aldosterone; SAD, at 4 h and 8 h post-dose", "result": "~ 80%"},
      {"measurement": "time for plasma aldosterone to return to baseline", "setting": "plasma aldosterone; multiple once-daily 120-mg doses", "result": "≤ 16", "unit": "h"},
      {"measurement": "reduction of PAC (AUC0–24)", "setting": "plasma aldosterone; single 400- to 800-mg doses", "result": "up to 70%"},
      {"measurement": "time for PAC to return to values near baseline", "setting": "plasma aldosterone; single doses 5–50 mg, post-dose", "result": "≤ 24", "unit": "h"},
      {"measurement": "duration of the reduction of PAC", "setting": "plasma aldosterone; single doses 100–800 mg", "result": "sustained until 24 h post‐dose"},
      {"measurement": "estimate of the slope for AUC0–24 versus dose (power model)", "setting": "[1]; MAD Day 7, 95% CI, 1.060–1.234", "result": 1.147},
      {"measurement": "steady state achieved by", "setting": "[1]; MAD once-daily dosing", "result": "~5", "unit": "days"},
      {"measurement": "estimate of the slope (95% CI) for C max versus dose (power model)", "setting": "[1]; SAD 5–800 mg", "result": "1.104 (1.043–1.164)"},
      {"measurement": "interindividual variability of exposure parameters (C max and AUC0–∞)", "setting": "[1]; SAD 5–800 mg", "result": "< 20", "unit": "%"},
      {"measurement": "effect of fed state on the PK profile", "setting": "[1]; first cohort of part 2 (fed) vs part 1 (fasted), exploratory", "result": "did not appear to be affected"},
      {"measurement": "half-life", "setting": "[1]; human, plasma, oral, 5 mg, t 1/2, SAD 5 mg single dose, fasted, mean (SD)", "result": 8.3, "unit": "h"},
      {"measurement": "half-life", "setting": "[1]; human, plasma, oral, 10 mg, t 1/2, SAD 10 mg single dose, fasted, mean (SD)", "result": 7.9, "unit": "h"},
      {"measurement": "half-life", "setting": "[1]; human, plasma, oral, 40 mg, t 1/2, MAD 40 mg once daily, fed, Day 1, mean (SD)", "result": 5.3, "unit": "h"},
      {"measurement": "half-life", "setting": "[1]; human, plasma, oral, 50 mg, t 1/2, SAD 50 mg single dose, fasted, mean (SD)", "result": 9.1, "unit": "h"},
      {"measurement": "half-life", "setting": "[1]; human, plasma, oral, 120 mg, t 1/2, MAD 120 mg once daily, fed, Day 1, mean (SD)", "result": 4.4, "unit": "h"},
      {"measurement": "half-life", "setting": "[1]; human, plasma, oral, 200 mg, t 1/2, SAD 200 mg single dose, fasted, mean (SD)", "result": 9.9, "unit": "h"},
      {"measurement": "Tmax", "setting": "[1]; human, plasma, oral, 360 mg, T max, MAD 360 mg once daily, fed, Day 1, median (minimum, maximum)", "result": 3, "unit": "h"},
      {"measurement": "half-life", "setting": "[1]; human, plasma, oral, 360 mg, t 1/2, MAD 360 mg once daily, fed, Day 1, mean (SD)", "result": 4.4, "unit": "h"},
      {"measurement": "half-life", "setting": "[1]; human, plasma, oral, 360 mg, t 1/2, MAD 360 mg once daily, fed, Day 7, mean (SD)", "result": 9.2, "unit": "h"},
      {"measurement": "half-life", "setting": "[1]; human, plasma, oral, 400 mg, t 1/2, SAD 400 mg single dose, fasted, mean (SD)", "result": 9.7, "unit": "h"},
      {"measurement": "half-life", "setting": "[1]; human, plasma, oral, 800 mg, t 1/2, SAD 800 mg single dose, fasted, mean (SD)", "result": 10.5, "unit": "h"},
      {"measurement": "half-life", "setting": "[1]; human, plasma, oral, mean t 1/2, MAD Day 7, range over dose groups", "result": "9.1 to 11.9", "unit": "h"},
      {"measurement": "half-life", "setting": "[1]; human, plasma, oral, t 1/2, single- and multiple-dose administration", "result": "10 to 12", "unit": "h"},
      {"measurement": "difference in exposure between females and males", "setting": "[1]; single 100 mg dose, part 3 vs part 1", "result": "no statistically significant difference"},
      {"measurement": "difference in exposure between older adult and younger adult participants", "setting": "[1]; single 100 mg dose, part 4 vs part 1", "result": "no statistically significant difference"},
      {"measurement": "selectivity for CYP11B2 over CYP11B1", "setting": "human CYP11B2 (hCYP11B2)", "result": 374, "unit": "fold"},
      {"measurement": "plasma renin activity compared with placebo", "setting": "plasma renin activity", "result": "increased"},
      {"measurement": "incidence of dizziness (of mild intensity)", "setting": "[2]; across all cohorts, nine lorundrostat-treated participants, placebo one (3.4%)", "result": 10.3, "unit": "%"},
      {"measurement": "overall incidence of TEAEs", "setting": "[2]; all lorundrostat-treated participants (41/87), placebo 18/29 [62%]", "result": 47, "unit": "%"},
      {"measurement": "findings in clinical laboratory, vital signs, ECGs, or physical examination", "setting": "[2]; all parts", "result": "no clinically significant findings"},
      {"measurement": "serious TEAEs", "setting": "[2]; all parts", "result": "no serious TEAEs"},
      {"measurement": "tolerability", "setting": "[2]; all parts, single up to 800 mg, once daily up to 360 mg for 7 days", "result": "well tolerated"},
      {"measurement": "ACTH-stimulated cortisol response", "setting": "serum cortisol; [4]", "result": "no effect"},
      {"measurement": "change from baseline of serum cortisol concentrations", "setting": "serum cortisol; MAD, non-ACTH challenge conditions", "result": "no relevant changes from baseline"},
      {"measurement": "effect on cortisol (AUC0–72)", "setting": "serum cortisol; single doses 10 to 800 mg", "result": "without effecting cortisol"},
      {"measurement": "serum 11-DOC compared with placebo", "setting": "serum 11-DOC", "result": "increased"},
      {"measurement": "change from baseline of plasma 11-deoxycortisol concentrations", "setting": "plasma 11-deoxycortisol", "result": "no relevant changes from baseline"},
      {"measurement": "maximum mean increase of serum potassium", "setting": "serum potassium; MAD 40 mg, Day 8", "result": 0.44, "unit": "mmol/L"},
      {"measurement": "maximum mean increase of serum potassium", "setting": "serum potassium; MAD 120 mg, Day 7", "result": 0.6, "unit": "mmol/L"},
      {"measurement": "subjects reaching the stopping criterion for potassium of 6.0 mmol/L", "setting": "serum potassium; MAD part 2", "result": "None"},
      {"measurement": "urine sodium and urinary log10 (10 × Na+/K+) ratio", "setting": "[3]; MAD Day 1, all dose levels", "result": "initially increased"},
      {"measurement": "urine sodium and urinary log10 (10 × Na+/K+) ratio", "setting": "[3]; MAD Day 7, end of the dosing period", "result": "returned to baseline levels"},
      {"measurement": "urinary log10 (10 × Na+/K+) ratio", "setting": "[3]; MAD, Day 7 to Day 9 (after last dose)", "result": "clear reductions"},
      {"measurement": "urine sodium and urinary log10 (10 × Na+/K+) ratio", "setting": "[3]; SAD, all dose levels", "result": "increased"}
    ]}
  ]
}
